These results are taken from PubChem BioAssay.

As a reminder, the viability is a read-out of living cells in per cent, often relative to untreated cells. The term inhibition denotes the drop in the measured response relative to a control, in per cent.

Molecules are shown by their SMILES. Unmarked numbers belong to inactive results. Results filed as inconclusive are left out. The source made the active and inactive calls.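 How the source made its calls, unless noted: active means cell viability at or below a set limit in both duplicate runs, the limit being the all-compound median minus 4 SD (cut at about 23% in these data, passing the limit was not always enough); inconclusive means no clear call, values can overlap the other calls; inactive means the rest.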

Test [1] in a line: S. cerevisiae growth inhibition in permissive medium (OD615), pilot counter-assay for S. cerevisiae lifespan shortening project, permissive growth control (AID 705;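 active means growth inhibition above 25% in both replicates, a cutoff set 3 SD above the mean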). Particulars: OD615, 24 h, at 10 µM, hits give high values. The gist of the method: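 assay system = Saccharomyces cerevisiae strain carrying genetically modified DeaD replicative-lifespan system | medium = SC raffinose/galactose permissive medium | dosing = 10 µM single dose, 0.25% DMSO | schedule = 24 h compound exposure at 30 °C after 4 h pre-growth | measured by = OD at 615 nm | read-out basis = growth inhibition from lowered OD615 after 24 h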

Test [2] can be described thus: S. cerevisiae growth inhibition in restrictive medium, OD615, pilot screen, restrictive growth control, yeast lifespan reduction project (AID 706;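 active means growth inhibition above a set limit, 3 SD over mean compound inhibition, in both replicates, cut at about 43% in these data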). Particulars: OD615, 48 h, at 10 µM, hits give high values. Put shortly: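 Buffer or medium: CSMM-D glucose medium. Material: genetically modified Saccharomyces cerevisiae, DeaD replicative lifespan assay strain. Times: 48 h compound exposure at 30 °C. Measured by: optical density at 615 nm.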

Test [3] in a line: doxorubicin toxicity protection in MRP-1 cells – H69AR cells, CellTiter-Glo, duplicate, MRP-1 activator project, pilot screen (AID 807;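 active means viability increase at or above a cutoff of the median across tested compounds plus 3 SD, cut at about 8.5% in these data, passing the limit was not always enough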;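 further: compound pretreatment 18-22 h then 72 h combined with doxorubicin; 0% = doxorubicin alone and 100% = vehicle without doxorubicin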). Particulars: H69AR viability with doxorubicin, CellTiter-Glo luminescence; at 10 µM; hits give high values. A general note: ATP-based viability assays read luminescence as a measure of living cells.
Test [4] can be described thus: viability of HCT116 without oncogenic beta-catenin – human colon tumor cells, pilot screen (AID 823).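 Further: 0% = wells killed by 20 µM Hyamine and 100% = untreated DMSO cell wells.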 Particulars: HCT116 beta-catenin knockout viability, CellTiter-Glo, 60 h; at 10 µM; hits give low values.
Test [5] is described as follows: RAM pathway blockade in budding yeast – dse1pr::URA3 reporter, 5-FOA selection, pilot screen (AID 869;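 active means inhibition over a set limit, the all-compound mean plus 3 SD, in both replicate runs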;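 further: 0% = DMSO wells with no growth and 100% = 10 µM 1-NA-PP1 with full growth; RAM network block rescues cells from 5-FOA so hits raise OD615 growth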). Particulars: S. cerevisiae dse1pr::URA3 5-FOA growth, OD615, 2 d; at 10 µM; hits give high values; strain carries analog-sensitive mutant Cbk1 kinase.
A short description of test [6]: RAM signaling pathway blockade in yeast – S. cerevisiae, Pdr1DBD-CYC8 efflux-inhibited sensitized strain, primary screen (AID 1298;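 active means RAM network inhibition above 8.4% in each of two replicates, 3 SD over the compound average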;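 further: 0% = DMSO untreated cells without growth and 100% = 10 µM 1-NA-PP1 full growth; higher means more yeast growth rescued from 5-FOA killing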). Particulars: S. cerevisiae cbk1-as DSE1-URA3 strain, 5-FOA growth OD615, 2 d; at 50 µM; hits give high values.

As to `Cn1c(/C(C#N)=C2/CCCCCN2)nc2ccccc21`, the growth inhibition was -8.98% in test [1] and -2.55% in test [2]. Further, in test [3], the viability increase is -2.4%. The viability in test [4] is 89.6%. In test [5], the inhibition is 0.395%. Besides, the RAM network inhibition in test [6] was 1.35%.
On to `CCCc1[nH]nc2c1C(C1CC=CCC1)C(C#N)=C(N)O2` (centres undefined), for which the growth inhibition in test [1] was 4.52%; in test [2], 6.39%. The viability increase in test [3] was -6.94%. Further, the viability in test [4] is 11.9% (active). In test [5], the inhibition is -0.015%. In addition, in test [6], the RAM network inhibition was 1.22%.
`Cn1ccnc1SCC(=O)NC1CCCCC1`: the growth inhibition is -11.1% in test [1] and -7.09% in test [2]. Besides, the viability increase in test [3] was -0.96%. For the same molecule, in test [4], the viability was 100%. Also, in test [5], the inhibition is 3.6%. Moreover, the RAM network inhibition in test [6] is 1.87%.
For the molecule `Cc1c(C(=O)NCC2COc3ccccc3O2)oc2ccc(S(=O)(=O)N3CCOCC3)cc12` (centres undefined), the growth inhibition in test [1] is -22%; in test [2] it was -8.28%. Further, the viability increase in test [3] is -2.13%. Also, the viability in test [4] was 42.2%. Further, the inhibition in test [5] is 3.01%. In addition, the RAM network inhibition in test [6] is 6.17%.
Take `CCOc1ccc(NC(=O)C2CC(C)=C(C)CC2C(=O)O)cc1` (centres undefined): the growth inhibition in test [1] was -13.3%; in test [2], 2.49%. In test [3], the viability increase is -1.85%. Moreover, in test [4], the viability was 99.1%. The inhibition in test [5] was 1.79%. The RAM network inhibition in test [6] is 1.67%.
On to `CCOC(=O)C1CCCN(C(=O)CC(C)c2ccccc2)C1` (centres undefined), for which the growth inhibition in test [1] is -14.4%; in test [2], -0.005%. The viability increase in test [3] is -1.25%. In test [4], the viability was 104%. In addition, the inhibition in test [5] was 1.57%. The RAM network inhibition in test [6] is 3.91%.
In the case of `O=C(c1ccccn1)N1CCN(c2ccc(C(F)(F)F)cn2)CC1`, the growth inhibition in test [1] is -20.7%; in test [2] it was -2.59%. Also, the viability increase in test [3] was 0.37%. Moreover, the viability in test [4] was 96.5%. The inhibition in test [5] is 1.64%. Also, the RAM network inhibition in test [6] was 3.84%.
As for `Cc1ccccc1Cn1cc(S(=O)(=O)CC(=O)Nc2nccs2)c2ccccc21`, the growth inhibition in test [1] is -30.2%; in test [2], 6.15%. The viability increase in test [3] is -5.34%. Moreover, the viability in test [4] is 70.4%. The inhibition in test [5] is 4.8%. Besides, the RAM network inhibition in test [6] was 8.89%.
Take `Cc1ccccc1C(=O)Nc1nnc(-c2ccc(F)cc2)o1`: the growth inhibition in test [1] is -3.21%; in test [2] it was 11.5%. In addition, in test [3], the viability increase was -2.91%. For the same molecule, in test [4], the viability was 33%. Besides, the inhibition in test [5] was 0.6%. The RAM network inhibition in test [6] was 4.65%.
For the molecule `COc1cc(C2/C(=C(\O)c3cc(C)ccc3C)C(=O)C(=O)N2CCN(C)C)ccc1O` (centres undefined), the growth inhibition in test [1] is -21.2%; in test [2], -6.28%. The viability increase in test [3] is -1.94%. Besides, the viability in test [4] was 100%. Further, the inhibition in test [5] was 1.94%. In test [6], the RAM network inhibition is 10.3%.
With `O=C(C1=C(O)C(=O)N(CCc2ccccc2)C1c1cccnc1)c1ccco1` (centres undefined), the growth inhibition in test [1] is -23.9%; in test [2], -2.02%. Moreover, the viability increase in test [3] was -3.61%. Further, the viability in test [4] is 104%. Also, in test [5], the inhibition was 2.01%. Also, the RAM network inhibition in test [6] is 2.81%.
Turning to `CCC(=O)NC(C)c1nc2ccccc2n1C` (centres undefined), the growth inhibition was -9.66% in test [1] and -2.13% in test [2]. The viability increase in test [3] was -1.61%. For the same molecule, the viability in test [4] was 102%. In addition, the inhibition in test [5] was 1.37%. Moreover, the RAM network inhibition in test [6] was 7.64%.
As for `Cc1nn(CCO)c(C)c1Oc1ccccc1O`, the growth inhibition is 6.79% in test [1] and 4.62% in test [2]. In addition, the viability increase in test [3] is -1.47%. The viability in test [4] was 102%. Also, in test [5], the inhibition was 1.96%. In test [6], the RAM network inhibition is 1.86%.
Consider `Cc1cc2cc(CN(Cc3ccc4c(c3)OCO4)C(=O)c3cnccn3)c3nnnn3c2cc1C`, for which the growth inhibition is -6.95% in test [1] and 6.71% in test [2]. In addition, the viability increase in test [3] is -5.49%. For the same molecule, the viability in test [4] was 87.2%. In test [5], the inhibition was 2.06%. For the same molecule, the RAM network inhibition in test [6] was 5.81%.
As to `Clc1nc2sccn2c1/C=N/n1cnc2ccccc21`, the results for the growth inhibition in test [1] and in test [2] were 19.9% and 33.8%, respectively. In addition, in test [3], the viability increase is -6.14%. In addition, the viability in test [4] was 94.7%. Further, in test [5], the inhibition was 0.675%. In test [6], the RAM network inhibition is 2.34%.
`CCOc1cccc2c1OC1(C)CC2NC(=O)N1c1cccc(Cl)c1` (centres undefined): the growth inhibition in test [1] is -12%; in test [2] it was 5.29%. In addition, in test [3], the viability increase is -1.53%. Besides, the viability in test [4] was 99.2%. In test [5], the inhibition is -0.045%. For the same molecule, the RAM network inhibition in test [6] is 5.25%.
Take `CC1CCC(NC(=O)Cn2c(=O)[nH]c3ccsc3c2=O)CC1` (centres undefined): the growth inhibition was -13.7% in test [1] and -3.85% in test [2]. Also, the viability increase in test [3] was 1.29%. Further, the viability in test [4] is 99.5%. The inhibition in test [5] was 2.09%. Further, the RAM network inhibition in test [6] was 4.16%.
`COc1ccc(-c2nnc(NC(=O)c3cc(Cl)ccc3Cl)o2)cc1`: the growth inhibition in test [1] was 4.57%; in test [2], 4.36%. Also, in test [3], the viability increase is -5.58%. The viability in test [4] is 35.9%. Besides, in test [5], the inhibition was 2.53%. The RAM network inhibition in test [6] was 8.05%.
In the case of `COc1ccccc1-c1nc(NC(C)=O)n[nH]1`, the growth inhibition in test [1] is -12.1%; in test [2], -8.54%. Further, in test [3], the viability increase was -4.21%. The viability in test [4] is 92.1%. In test [5], the inhibition is 3.42%. Further, the RAM network inhibition in test [6] is 5.35%.
